Reference: the RNAGym collection of RNA variant scans (doi:10.1126/science.aae0568)
Fewer inactive variants are shown than the library holds.

B1: tRNA (parent)
chain: GUUCCGUUGGCGUAAUGGUAACGCGUCUCCCUCCUAAGGAGAAGACUGCGGGUUCGAGUCCCGUACGGAACG

Variants of: B1
Test: yeast fitness relative to wild type (ratio to wild type); higher = fitter; tRNA-Arg(CCU), competitive growth, 37 C, YPD
Procedure, shortened: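 Start and end populations of a pooled competition were compared by 100-nucleotide paired-end sequencing of gene amplicons. The Saccharomyces cerevisiae strains carried tRNA-Arg(CCU) gene variants at the native genomic locus, synthesised with a 3% per-site mutation rate at 69 sites, and competed in YPD at 37°C for 24 hours in six parallel replicates. Darwinian fitness relative to wild type was based on the change in genotype frequencies. Genotypes required ≥ 100 starting reads, and estimates < 0.5 were set to 0.5.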
A15U A20G C27U C30A gave a yeast fitness of no more than 0.5.
For A21G C34A C55A A69C, the yeast fitness was 0.565.
U32G C61U G67U showed a yeast fitness of no more than 0.5.
C24U C31U C49U showed a yeast fitness of 0.874.
With G25A U64A the yeast fitness was 0.901.
A36G C46U A57C showed a yeast fitness of no more than 0.5.
Work on C34A G68A yielded a yeast fitness of 0.647.
Work on C11G C49U G58C yielded a yeast fitness of 0.597.
In the case of U2G A21G C61G, the yeast fitness is reported as no more than 0.5.
C27A G56A gave a yeast fitness of 0.707.
Variant C30U G68A A70U has a yeast fitness of 0.577.
Work on U7C G10A C34A G63A yielded a yeast fitness of 0.555.
U7A C33A C46U G63U gave a yeast fitness of 0.574.
Variant C31G A37U G48C has a yeast fitness of 0.528.
Variant C31A G63A has a yeast fitness of 0.676.
For G17A C30U, the yeast fitness was 0.82.
For C5G A42G C61A G63C, the yeast fitness was no more than 0.5.
With U3G U19C the yeast fitness was 0.841.
For U8A A36U C55G U59C A69C, the yeast fitness was 0.794.
With C29U A45U C61U the yeast fitness was 0.644.
In the case of C33G G38C C46G U53C A69C, the yeast fitness is reported as no more than 0.5.
In the case of A21U C29G U35G G41C, the yeast fitness is reported as no more than 0.5.
With U2C C11A C31U C33U A42C the yeast fitness was 0.527.
C30G C66A gave a yeast fitness of no more than 0.5.
In the case of C4G C11U U19C U28G A45C U53A G63C, the yeast fitness is reported as no more than 0.5.
A21U A42G C55U showed a yeast fitness of 0.601.
C24G A42U C49U G67C showed a yeast fitness of no more than 0.5.
Work on U2A C5U U64C yielded a yeast fitness of 1.06.
With U26C U53A the yeast fitness was 0.706.
G25A A65U showed a yeast fitness of 0.981.
Work on A15U A20C G23A G50C G63A yielded a yeast fitness of no more than 0.5.
Work on G25C A36G yielded a yeast fitness of 0.864.
For C4G G12A G68U, the yeast fitness was no more than 0.5.
With U7A G9C G17C C46A G68C the yeast fitness was no more than 0.5.
U13A A21C C29U C66A showed a yeast fitness of no more than 0.5.
For U54G C61G C62U A65U, the yeast fitness was no more than 0.5.
C31G C55U U59A gave a yeast fitness of 0.559.
Variant G12A U35A G58A C66G G68A has a yeast fitness of no more than 0.5.
In the case of U8G C24G C33U, the yeast fitness is reported as no more than 0.5.
For C22G U59C, the yeast fitness was 0.864.
Variant G51C A69U has a yeast fitness of 0.624.
For U26C U28A C29G A69U, the yeast fitness was no more than 0.5.
Work on A14U C24U C33A G44C U47C yielded a yeast fitness of 0.534.
In the case of A45U, the yeast fitness is reported as 0.99.
U13C C55G C61G C66U gave a yeast fitness of no more than 0.5.
A21U C55G G56C showed a yeast fitness of no more than 0.5.
With G9C A36G A70G the yeast fitness was no more than 0.5.
In the case of C27G C31A C46A G56C, the yeast fitness is reported as no more than 0.5.
Work on U7A U26C A69U yielded a yeast fitness of 0.574.
U2C A20G C62U gave a yeast fitness of 0.599.
With C11G U13G A65C the yeast fitness was no more than 0.5.
C29U U32G A43U G44C gave a yeast fitness of no more than 0.5.
With C27G U53G A70G the yeast fitness was no more than 0.5.
Work on G9A A42G C61A yielded a yeast fitness of 0.611.
Work on C33U C46A yielded a yeast fitness of 0.821.
U16C G18A C34G G39A C62A gave a yeast fitness of no more than 0.5.
In the case of C31A C46A A65U, the yeast fitness is reported as no more than 0.5.
U26A C34U U47G U64A gave a yeast fitness of no more than 0.5.
For G12A A40C U59G A65G, the yeast fitness was no more than 0.5.
With C11U A37C U47C G68C the yeast fitness was no more than 0.5.
Variant G9A U59C A69U has a yeast fitness of 0.776.
Variant A15C C66G has a yeast fitness of 0.618.
In the case of U32G A45C G68A, the yeast fitness is reported as no more than 0.5.
U8C C30A C46G U54A U64A G68A showed a yeast fitness of no more than 0.5.
With U7G C27G U32C A36G the yeast fitness was no more than 0.5.
G25C C49U G67U G68C A69U gave a yeast fitness of no more than 0.5.
Work on A15U G23C A40U G63C yielded a yeast fitness of no more than 0.5.
U2C C46G gave a yeast fitness of 0.98.
C4G A20U G67A showed a yeast fitness of no more than 0.5.
C4U C5G gave a yeast fitness of 0.95.
C5U U8C A14C showed a yeast fitness of no more than 0.5.
C46A G58C U59C showed a yeast fitness of 0.545.
With G12A U32A C46A C66U the yeast fitness was no more than 0.5.
Work on C5G U8C U47A G68C yielded a yeast fitness of no more than 0.5.
G23A G50C gave a yeast fitness of 0.58.
Variant U7A A36U A37U has a yeast fitness of 0.768.
Variant A15U C24G U32C A42C A43C has a yeast fitness of no more than 0.5.
Variant U16G G23A A40C has a yeast fitness of no more than 0.5.
Work on G9C C31G A40C G50C C55U C60G A69G yielded a yeast fitness of 0.549.
Variant U8G G52A A70U has a yeast fitness of no more than 0.5.
For U3C C5G G67U, the yeast fitness was 0.542.
For C46G G63A, the yeast fitness was 0.798.
With U13A G23C C61A C62A the yeast fitness was 0.726.
With C4G C5G U26C A43G the yeast fitness was no more than 0.5.
For U26C C33G U54C, the yeast fitness was no more than 0.5.
A15U C31A C49G showed a yeast fitness of 0.576.
With U3G C55A G58A the yeast fitness was no more than 0.5.
For C27G C31G U54G A70C, the yeast fitness was no more than 0.5.
Work on C4A C34U A57U yielded a yeast fitness of no more than 0.5.
Variant A40U A45U U53C has a yeast fitness of 0.684.
G6A G41A C62U gave a yeast fitness of 0.619.
In the case of C33U G56A, the yeast fitness is reported as 0.682.
With A14G A40G G41A A45U the yeast fitness was 0.686.
For C29A U35C A40U, the yeast fitness was 0.639.
In the case of U3A C27A A43G, the yeast fitness is reported as 0.586.
C4A A14U A20C U28G U54C showed a yeast fitness of no more than 0.5.
For C27G C61A, the yeast fitness was 0.582.
In the case of A14G C29G U47G G58A, the yeast fitness is reported as no more than 0.5.
Variant C4G G6A G10C U19A C24G A43G C61G A65U has a yeast fitness of 0.576.
C22G C31G showed a yeast fitness of 0.745.
In the case of U19G A43U A70C, the yeast fitness is reported as 0.716.
Variant C4A U32C C33U C49G has a yeast fitness of no more than 0.5.
With C33U A45C A57U U59C the yeast fitness was no more than 0.5.
For A15G A43U G68C, the yeast fitness was 0.581.
Work on U7A A15C C55G yielded a yeast fitness of no more than 0.5.
For G41A U59G, the yeast fitness was 0.822.
C4G U7G A65G showed a yeast fitness of 0.622.
Work on G18C C24U A40U C55U U59A yielded a yeast fitness of 0.501.
Work on C33G G38A G41A yielded a yeast fitness of no more than 0.5.
With U2A C5A the yeast fitness was 0.611.
Work on C62A G67C yielded a yeast fitness of 0.81.
With G18C U35A A65C the yeast fitness was no more than 0.5.
With C11U C27G the yeast fitness was 0.703.
In the case of C27A A40G A42U C61G, the yeast fitness is reported as no more than 0.5.
Variant C27U C33G G39A A43G A57G C61U C62U has a yeast fitness of no more than 0.5.
With U19G A20U G67A the yeast fitness was 0.743.
In the case of G12A A36U A37G, the yeast fitness is reported as 0.543.
Work on U7A A20G G68A yielded a yeast fitness of no more than 0.5.
Variant U2A A14U C29G G44C has a yeast fitness of 0.534.
For G25A A37U A40C G67A, the yeast fitness was no more than 0.5.
Work on C4G A14G C33U yielded a yeast fitness of no more than 0.5.
Variant C5A G38A C49U has a yeast fitness of 0.57.
With A15G A20G C27U C33U A37U G38C C60U C62A G63U the yeast fitness was 0.684.
In the case of G12A C22G A45G C49U U53A C66G, the yeast fitness is reported as no more than 0.5.
U13C C55U A65U gave a yeast fitness of no more than 0.5.
U2C C30G C31G C46G U54A showed a yeast fitness of no more than 0.5.
C29G A43U C46U showed a yeast fitness of no more than 0.5.
Work on C5U A42G A45G C55G yielded a yeast fitness of no more than 0.5.
Variant U16C C29A has a yeast fitness of 0.629.
With U16C C22G C62U the yeast fitness was 0.716.
Variant G17C U28G G48A has a yeast fitness of 0.558.
With C11U C30U A43G the yeast fitness was no more than 0.5.
With G48C C49U C60A A65U the yeast fitness was no more than 0.5.
U16G A45G C66U showed a yeast fitness of 0.771.
C5U C22A gave a yeast fitness of 0.84.
With U13A A21G A57U the yeast fitness was 0.597.
A45U G67U A69G gave a yeast fitness of 0.536.
With A40C U53A the yeast fitness was 0.599.
U2A G17C C46U G67C gave a yeast fitness of no more than 0.5.
Variant U3A C30U A43C has a yeast fitness of 0.554.
A15G A20G C27A A40G A45C C55U showed a yeast fitness of no more than 0.5.
Work on G23A A36U G39C G50A yielded a yeast fitness of no more than 0.5.
In the case of C11U U13G C29U C34G C46G G58A, the yeast fitness is reported as no more than 0.5.
For U3G A43U, the yeast fitness was 1.08.
For C5G U26C G44A A70U, the yeast fitness was 0.546.
G18C U53A gave a yeast fitness of no more than 0.5.
For G6A G17C, the yeast fitness was 0.744.
Work on C30U G52A U54C yielded a yeast fitness of no more than 0.5.
Variant U26G C61U G63C A65G has a yeast fitness of 0.799.
C4A G18A C22U G44C C46U C49U showed a yeast fitness of no more than 0.5.
U28A C34G C49G gave a yeast fitness of no more than 0.5.
Work on A14U A21G G39C A45G G50U U53C yielded a yeast fitness of no more than 0.5.
With C30U U54C A57C A70C the yeast fitness was no more than 0.5.
Variant G6U U8C has a yeast fitness of 0.769.
In the case of G9A C34U A36G C49G C62A A65C, the yeast fitness is reported as no more than 0.5.
In the case of A20G C46G, the yeast fitness is reported as 0.942.
Work on C22G C31G A57U yielded a yeast fitness of no more than 0.5.
U19C G25C C29A G52A gave a yeast fitness of no more than 0.5.
U7A A65C A69C gave a yeast fitness of no more than 0.5.
Work on A15G A36U C61U yielded a yeast fitness of no more than 0.5.
Work on C33U C49U A69U yielded a yeast fitness of 0.564.
For G9U C24G C55U C66U, the yeast fitness was no more than 0.5.
With A36U G38A C49G C60G A70G the yeast fitness was 0.592.
In the case of C61U A65C, the yeast fitness is reported as 0.864.
U28A C49U U54G C62U showed a yeast fitness of no more than 0.5.
In the case of U2A C11A, the yeast fitness is reported as 0.614.
Variant C11G A20U C24A G25C A43U has a yeast fitness of no more than 0.5.
